Reference: the EternaBench riboswitch data

Tested on: MS2 coat protein
Experiment: apparent Kd, MS2 coat protein; higher = weaker binding; RNA-MaP array; FMN 200 µM where present
Outline: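 In 100 mM Tris-HCl pH 7.5, 80 mM KCl, 4 mM MgCl2, BSA, DTT, yeast tRNA and Tween-20, SNAP-549-labelled MS2 coat protein was titrated from 0.7 or 1.5 nM, doubling to 3 µM, over designs transcribed by stalled E. coli RNA polymerase on Illumina sequencing-chip clusters. This was done first without ligand, then with ligand held constant. After green signal was normalised to red-channel RNA signal and control-cluster median Fmax, the apparent Kd was taken as the median of filtered per-cluster binding-curve fits.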

[1] = designed as: ON switch for flavin mononucleotide, no ligand
[2] = ligand present: flavin mononucleotide, designed as: ON switch for flavin mononucleotide
[3] = designed as: OFF switch for flavin mononucleotide, no ligand
[4] = ligand present: flavin mononucleotide, designed as: OFF switch for flavin mononucleotide

Sequence	apparent Kd [1]	apparent Kd [2]	apparent Kd [3]	apparent Kd [4]
AACCUAUUACAGAAGGCCAGCUACAUGAGGAUCACCCAUGUCGAGUCAUGGAGGAUAUGUAGUAAUUUGCACGCGGGCGAGCAC	59.7 nM	7.05 nM		
GCUAGAAGCGUGAAAUAUCACAUGAGGAUCACCCAUGUGACACAGGAUAUAACAAUAUCAGAAGGUUAGAAGGGUGAACACGCC	119 nM	32.9 nM		
GGGAAACAUGAGGAUCACCCAUGUGAGGAUAUCGAAAAAAAAAAAAAAAAAAAAAAAACGAGAAGGCACACCGG			71 nM	110 nM
UUAAAUCAUGUAGGAUAUGCAUGGCGAAGCUACGCAGAAGGACAUGAGGAUCACCCAUGUUAUAGCUACCCAGAUCGGUGGCAA			90.2 nM	237 nM
AAAAAACAUGAGGAUCACCCAUGUGAGGAUAUCGAAAAGUCAAAGAAAAAGACGAAAACGAGAAGGCACAAAAA			53.8 nM	65.8 nM
CUGCGGUAGGAGAAGGACGGCGGGUUAUUUUCGUACAUGAGGAUCACCCAUGUAGGAUAUCCUACCUCAGGCGGCCUACUACAG			19.9 nM	30 nM
ACAUUGCGAGGAUAUACAUGAGGAUCACCCAUGUGGUGGCAGAUACGGUAGGACUAGUGUAGAAGGUGUCAUGG			490 nM	397 nM
UUGUUAGCAGGAUAUAUCCACGACCACAUGAGGAUCACCCAUGUGGCCGCUUGAGGUUGUAUAGAAGGGCUUUGUU			13.8 nM	14.3 nM
AAAUCGGCGGAGAAGGGACCUUUACCCUAUCGGUCAGGAUAUCCGCUACAUGAGGAUCACCCAUGUGCCGGGUGUCCGCGUGUG			22.2 nM	12.2 nM
UUGGACGUCGUAGGAUAUGUAGGAUAUUCCUACAUGAGGAUCACCCAUGUUGACAUUGAAGAAGGACAGAAGGACGAUGUCCAU	87.7 nM	5.02 nM		
AUCCGUCGUGUGAGGAUAUAAGAGUUCAAGGUUGUUUAGAAGGUACAUGAGGAUCACCCAUGUCACCCUGAUUG			14.9 nM	14.9 nM
GUCAGCUCGUGAGGAUAUGCAUCACUGCUUCGGCAGUGUAUUAAGAUCACAUGAGGAUCACCCAUGUAGAAGGCACGAGCUGAU			7.3 nM	41.7 nM
UAAGAGUGAGGAUAUACGUCGCUGGUCAGGAUGGACGCAUGACAUGAGGAUCACCCAUGUAGAAGGCACAAAAC			23.8 nM	43.7 nM
AAUUAGGUCACAGGAUAUACUACUUCCAAUGCUGUAGAAGGGUGACACAUUCUUUGCUGACAUGAGGAUCACCCAUGUAACCAC	231 nM	41 nM		
CAUUAACUACAAUUACAUGAGGAUCACCCAUGUUUUGGGAUGCAGGAUAUGUGGUAUAUUAAUUAACAGAAGGGCAAUAAUUUU	41.5 nM	36.7 nM		
AGGAAACAUGAGGAUCACCCAUGUAAAAAUAUGGGAGGAUAUGCGAAAAGAAACAAAGAAGCAGAAGGCCUAAGAA	89.8 nM	23.1 nM		
AACCUAUUACAGAAGGCCAGCUACAUGAGGAUCACCCAUGUCGAGUCAUGGAGGAUAUGUAGUAAUUUGCCCGCGGGCGAGUAC	31.3 nM	5.78 nM		
UAUAUAUUCGUAGGAUAUCCGUUAAAACCAUGUGGAGAAGGACGAACAUGAGGAUCACCCAUGUAUCAUGGUGUAGACAAUUUU			40.3 nM	187 nM
AUCAGCUCGUCAGGAUAUACGUCACUGCGUCUGCAGUGUGGUAAGAUCACAUGAGGAUCACCCAUGUAGAAGGGACGAGCUGAU			14.1 nM	254 nM
CCACUGUCAGGAUAUCGUGCAUAAACGUUUACAUUUAUGUGCGAGAAGGGACAUGAGGAUCACCCAUGUAAACG			314 nM	515 nM
UGUCGGAGCAGAGGAUAUUACAUGAGGAUCACCCAUGUAGGAACCAAUAGCUGGAAACAGCAAUGUAAGAAGGCUGCUCCGACA			19.6 nM	267 nM
AGUAAGAUGCAGAAGGUGUUAGCUAGAGCUACGACAUGAGGAUCACCCAUGUACUAGAAACAGUACAAGGAUAUGCAUCUUACC	18.9 nM	6.52 nM		
AAUAGUGACCAGAAGGCGUCGCGUCGAUAGCGACGAGGAUAUGGUGAGUGAGGAGCAAACUCCACAUGAGGAUCACCCAUGUCC	594 nM	89.9 nM		
ACGCGUUGGGAGAAGGUACAUUAAAUUAGUUUAACAUGAGGAUCACCCAUGUAAGGAUAUCCCAUCGUGUAAUAUUAUACAGCA			10.2 nM	12.2 nM

Sequence	apparent Kd [1]	apparent Kd [2]	apparent Kd [3]	apparent Kd [4]
AGAUCACAAAUUUGGGAUAGUAGUACAGAAGGCACGGAAGUACAUGAGGAUCACCCAUGUGUGGGUGAGGAUAUGUACUCACUA	217 nM	14 nM		
GUGGUCAGACAUGAGGAUCACCCAUGUGGAAUAAAUAAGGAGAAGGAUAUCUAAUAUAGGAUAUAAGAGAAGGUUUGGUUGGUG	74 nM	68 nM		
AUAAAUAAGGAGGAUAUCGUAUCGGAAACGAUACGAGAAGGUCUAACAUGAGGAUCACCCAUGUUCCUCAAUAA			37.7 nM	58.5 nM
CGAUGUUAUGUCAGGAUAUGCAUUGCGAAAGCAAUGCAGAAGGGACAUGAGGAUCACCCAUGUCCUAACCAUCG			13.2 nM	20.1 nM
AAAAGUCCUGAGGAUAUCGAAACUCCAUUAGGACGAGAAGGCGGGACAUGAGGAUCACCCAUGUGGGCGAGCUC			232 nM	475 nM
AAUAACAAGCAGAAGGGUGAAACGAUAUAGUGCACAGGAUAUGCAAUAAUUCUAAACAUGAGGAUCACCCAUGUCUAGCAUAAA	28.2 nM	9.84 nM		
UGGUACUAGGUAGGAUAUGGGAAGAUACAUGAGGAUCACCCAUGUUUAAGAAUGCCGAGAGGCAACUAGAAGGCCCUAGUACCU	652 nM	78.9 nM		
AAAAAGUGAGGAUAUACAUGAGGAUCACCCAUGUGAAAGUCGAAAAAAAAGACAAGAAGUAGAAGGCACAAAAA			30.4 nM	34.9 nM
UGGUACUAGGGAGGAUAUGGGAAGAUACAUGAGGAUCACCCAUGUUUAAGAAUUCCGAGAGGCAACUAGAAGGCCCUAGUACCU	35.7 nM	13 nM		
GGUUGGCGAGGAUAUACAUGAGGAUCACCCAUGUGGUCCUGUGAAAAAAAAAACCUUUGUAGAAGGCGCGGGUC			292 nM	281 nM
UUUGGGUGGCUGGAGGAUAUCCUGGUUGUUACAUGAGGAUCACCCAUGUGCCGCGCGGUGCGCUGGGAGAAGGCUGGCGGCCGUU	130 nM	27.6 nM		
GAGCUGCAGACAGGAUAUGAGGCCGCCAUGGUCUCAGAAGGGUCAUGUUCUACAUGAGGAUCACCCAUGUCGGACAGCUCGAAG	134 nM	11 nM		
UAUAUAUAGUAAGGAUAUGUAAUUCUUUUAUAAACAGAAGGUACUGACAUGAGGAUCACCCAUGUUUUAGUGUGGGCAUGUAGA			66.3 nM	81.9 nM
CUGAUGUGAGGAUAUCUACGCCAUGUCUUUGACAUGGCGCAAGAGAAGGCACAUGAGGAUCACCCAUGUUCUUC			62.9 nM	723 nM
GGAUGUCAAAGACAUCCAAUACGAACAUGAGGAUCACCCAUGUAGGAUAUGCUACUCAAAGAGUAGCAGAAGGACAUGUGCCUU			33.6 nM	271 nM
GGCGGCAAUGAGAAGGGUCACAUGAGGAUCACCCAUGUGCUCUUCGCCGUGACAGGAUAUCAUCGCCGUCAGGUUAGAUUUUUG			7.26 nM	26.1 nM
CACCGUUAGAGAGGAUAUCGUACAUGAGGAUCACCCAUGUAAUAAAUGAGAAUUUCGGAUGUCUGCGAGAAGGCUCGAAUCGGC			34.6 nM	27.9 nM
UUUUUACGAGGAUAUCGUUUUUUUCACAUGAGGAUCACCCAUGUUGUUUAUGUUUCGUUGCGAGAAGGCGUUUGUU			27.3 nM	21.3 nM
AAUAACAGAGGAUAUACUGUUUUAUGUAUUUAUUAUUUUGAACAUGAGGAUCACCCAUGUAGAAGGCUGAUUAA			33.3 nM	28.4 nM
GGAGCCGGCACGGAGGAUAUUCAUAUUAAAACAUGAGGAUCACCCAUGUAGGCCAGAAGGCCUUGGGAGAAGGCCGAUCGGCUCG	450 nM	29.7 nM		
GAAUAUUGGAUAAACAUGAGGAUCACCCAUGUAACUAGACAUGAGGAUAUGGAUUCUAAUUGGAUCCAGAAGGUAUCAAUAUUC	199 nM	227 nM		
UUCGUGCAGUUUUGCUGUACGCGUACAUGAGGAUCACCCAUGUAGGAUAUGGUAGGCUUUGCUUACUAGAAGGAUAGUGUGAUC			163 nM	33.8 nM
UUAGGAGUUGUAGGAUAUCGGAUAGAAUGUAAACGAGAAGGACAUGAGGAUCACCCAUGUAUUGAAGAGAAGAGAGAGAGAGAG			24.5 nM	21.1 nM
AACAGUACAGGAUAUACAUGAGGAUCACCCAUGUGACAAUUAAGUGGCGUACCACAGAGUAGAAGGGUACUGGA			35 nM	151 nM
